Columns and labels:
[1] = test system: Mus musculus; test: Gastroprotective activity in Swiss albino mouse assessed as reduction in HCl/EtOH-induced gastric lesions at 40 mg/kg, po dosed 50 mins before HCl/EtOH challenge measured after 1 hr relative to control; format: functional, Stomach; design: scale not given: the % may be the effect or the level left
How it was run: (§1)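 Male Swiss albino mice (30 ± 3 g) were randomized into groups of 7 and fasted 24 h with free water, then dosed orally. Controls received 12% Tween 80. Mice were killed 1 h after HCl/EtOH. Stomachs were inflated with saline, fixed in 5% formalin for 30 min and opened along the greater curvature. Lesion index was the summed lesion length (mm), compared with controls by ANOVA/Dunnett.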

[2] = test system: HepG2; test: Cytotoxicity against human HepG2 cells after 24 hrs by neutral red uptake assay; format: cell-based; settings: HepG2, 24 h
How it was run: (§2)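 Confluent monolayers, seeded at 25 000 cells/mL, were used. MRC-5 and Hep G2 were grown in MEM and AGS in Ham F-12, all with 10% heat-inactivated FBS at 37 °C and 5% CO₂. Cells were exposed for 24 h to 0–1000 µM compound with 1% DMSO final. Viability was read by neutral red uptake as % of control, with quadruplicates in three separate experiments. IC50 was read graphically from dose-response curves.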

[3] = test system: MRC5; test: Cytotoxicity against human MRC5 cells after 24 hrs by neutral red uptake assay; format: cell-based; settings: MRC5, 24 h; how it was run: as §2
[4] = test system: AGS; test: Cytotoxicity against human AGS cells after 24 hrs by neutral red uptake assay; format: cell-based; how it was run: as §2
[5] = test system: Mus musculus; test: Gastroprotective activity in Swiss albino mouse assessed as reduction in HCl/EtOH-induced gastric lesions at 20 mg/kg, po dosed 50 mins before HCl/EtOH challenge measured after 1 hr relative to control; format: functional, Stomach; design: scale not given: the % may be the effect or the level left
How it was run: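 Male Swiss albino mice (30 ± 3 g) were randomised into groups of 7 and fasted 24 h with free water. Dosing was oral at 10, 20 or 40 mg/kg; controls received 12% Tween 80. Mice were killed 1 h after HCl/EtOH, and stomachs were saline-inflated, fixed in 5% formalin for 30 min and opened. Lesion index is the summed lesion length (mm); % reduction is versus control. ANOVA with Dunnett's test.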

[6] = test system: Mus musculus; test: Gastroprotective activity in Swiss albino mouse assessed as reduction in HCl/EtOH-induced gastric lesions at 10 mg/kg, po dosed 50 mins before HCl/EtOH challenge measured after 1 hr relative to control; format: functional, Stomach; design: scale not given: the % may be the effect or the level left; how it was run: as §1

SMILES	Activity [1]	IC50 [2]	IC50 [3]	IC50 [4]	Activity [5]	Activity [6]
CC(C)c1cc2c3c(c1OC(=O)CCCc1c[nH]c4ccccc14)OC(=O)[C@@]31CCCC(C)(C)[C@@H]1CC2	50%	120 µM	54.5 µM	46.8 µM	–	–
CC(C)c1cc2c3c(c1OC(=O)CCC(=O)Oc1c(C(C)C)cc4c5c1OC(=O)[C@]51CCCC(C)(C)C1CC4)OC(=O)[C@@]31CCCC(C)(C)[C@@H]1CC2 (stereo partly specified)	62%	> 1000 µM	> 1000 µM	623 µM	–	–
CC(C)c1cc2c3c(c1OC(=O)c1ccccc1C(=O)Oc1c(C(C)C)cc4c5c1OC(=O)[C@]51CCCC(C)(C)C1CC4)OC(=O)[C@@]31CCCC(C)(C)[C@@H]1CC2 (stereo partly specified)	15%	611 µM	678 µM	375 µM	–	–
CC(C)c1cc2c3c(c1OC(=O)c1ccccc1)OC(=O)[C@@]31CCCC(C)(C)[C@@H]1CC2	48%	510 µM	512 µM	503 µM	–	–
CCC(=O)Oc1c(C(C)C)cc2c3c1OC(=O)[C@@]31CCCC(C)(C)[C@@H]1CC2	59%	196 µM	125 µM	113 µM	–	–
CC(C)C(=O)Oc1c(C(C)C)cc2c3c1OC(=O)[C@@]31CCCC(C)(C)[C@@H]1CC2	72%	112 µM	119 µM	105 µM	–	–
CC(C)c1cc2c3c(c1OC(=O)CCl)OC(=O)[C@@]31CCCC(C)(C)[C@@H]1CC2	81%	203 µM	130 µM	103 µM	–	–
CC(=O)Oc1c(C(C)C)cc2c3c1OC(=O)[C@@]31CCCC(C)(C)[C@@H]1CC2	62%	294 µM	290 µM	275 µM	–	–
COc1c(C(C)C)cc2c(c1O)[C@@]1(C(=O)O)CCCC(C)(C)[C@@H]1CC2	–	43.5 µM	54.9 µM	45.2 µM	–	–
CCCCCCCCCCCCCCCC(=O)Oc1c(C(C)C)cc2c3c1OC(=O)[C@@]31CCCC(C)(C)[C@@H]1CC2	65%	> 1000 µM	> 1000 µM	> 1000 µM	–	–
CC(C)c1cc2c3c(c1OC(=O)Cc1c[nH]c4ccccc14)OC(=O)[C@@]31CCCC(C)(C)[C@@H]1CC2	51%	251 µM	109 µM	85.6 µM	–	–
CCCCCCCCCCCC(=O)Oc1c(C(C)C)cc2c3c1OC(=O)[C@@]31CCCC(C)(C)[C@@H]1CC2	36%	> 1000 µM	> 1000 µM	413 µM	–	–
CCCC(=O)Oc1c(C(C)C)cc2c3c1OC(=O)[C@@]31CCCC(C)(C)[C@@H]1CC2	82%	56.1 µM	44.4 µM	99.5 µM	–	–
CCCCC/C=C/C/C=C/CCCCCCCC(=O)Oc1c(C(C)C)cc2c3c1OC(=O)[C@@]31CCCC(C)(C)[C@@H]1CC2	45%	289 µM	293 µM	253 µM	–	–
CCCCCCCC/C=C/CCCCCCCC(=O)Oc1c(C(C)C)cc2c3c1OC(=O)[C@@]31CCCC(C)(C)[C@@H]1CC2	70%	> 1000 µM	> 1000 µM	822 µM	–	–
CC(C)c1cc2c3c(c1O)OC(=O)[C@@]31CCCC(C)(C)[C@@H]1CC2	59.5%	240 µM	293 µM	246 µM	30.6%	20.8%
CC(C)c1cc2c3c(c1OC(=O)Cc1ccccc1)OC(=O)[C@@]31CCCC(C)(C)[C@@H]1CC2	44%	522 µM	516 µM	133 µM	–	–
CC(C)c1cc2c3c(c1OC(=O)c1cccnc1)OC(=O)[C@@]31CCCC(C)(C)[C@@H]1CC2	9%	264 µM	296 µM	280 µM	–	–
COc1c(C(C)C)cc2c3c1OC(=O)[C@@]31CCCC(C)(C)[C@@H]1CC2	71%	58.1 µM	31.9 µM	26.7 µM	–	–
CC(C)c1cc2c(c(O)c1O)[C@@]1(C(=O)O)CCCC(C)(C)[C@@H]1CC2 [CARNOSIC ACID]	–	41.3 µM	21.8 µM	89.8 µM	–	–
Cc1c(OCC(F)(F)F)ccnc1C[S+]([O-])c1nc2ccccc2[nH]1 (stereo unspecified) [LANSOPRAZOLE]	–	–	–	–	80%	–

— ChEMBL document CHEMBL1157107, “Gastroprotective effect of carnosic acid gamma-lactone derivatives” (J Nat Prod, 2010)
